Hits are enriched below; roughly 0.61% of the tested compounds scored in any of these assays.
XiGFP reactiv: activators of inactive X chromosome reactivation, primary screen, imaging, XiGFP fibroblasts, GFP high-content imaging, set 2 | XiGFP mouse fibroblasts, % GFP-positive cells imaging, 3 d; cells co-treated with 5-aza-dC sensitizer; scaled so ellipticine positive control = 100% | activation, % at 7.58 µM | 360,000 compounds, 0.055% hits;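 active means mean normalized replicate activation at least 10% and every replicate at or above 10%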;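 further: 0% = median of on-plate neutral control wells and 100% = ellipticine 6 µM median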
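Material: XiGFP fibroblasts, SV40-immortalized. Buffer or medium: DMEM plus 5-aza-dC sensitizer. Compound: single concentration per compound, delivered by pin transfer. Times: 3 days compound exposure. Controls: ellipticine 6 µM.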
E-sel inducer: E-selectin induction in HUVECs, primary screen, imaging, HUVEC, immunofluorescence imaging, single point | P16581 | normalized: neutral wells 0, TNF-alpha wells 100 | activation, % at 7.58 µM | 260,000 compounds, 0.37% hits | AID 686992, 2013;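 active means mean E-selectin-positive cell signal at least 10% of the positive control, reached in at least 60% of replicates, without over 20% cell loss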
Target sequence (P16581 whole entry, looked up): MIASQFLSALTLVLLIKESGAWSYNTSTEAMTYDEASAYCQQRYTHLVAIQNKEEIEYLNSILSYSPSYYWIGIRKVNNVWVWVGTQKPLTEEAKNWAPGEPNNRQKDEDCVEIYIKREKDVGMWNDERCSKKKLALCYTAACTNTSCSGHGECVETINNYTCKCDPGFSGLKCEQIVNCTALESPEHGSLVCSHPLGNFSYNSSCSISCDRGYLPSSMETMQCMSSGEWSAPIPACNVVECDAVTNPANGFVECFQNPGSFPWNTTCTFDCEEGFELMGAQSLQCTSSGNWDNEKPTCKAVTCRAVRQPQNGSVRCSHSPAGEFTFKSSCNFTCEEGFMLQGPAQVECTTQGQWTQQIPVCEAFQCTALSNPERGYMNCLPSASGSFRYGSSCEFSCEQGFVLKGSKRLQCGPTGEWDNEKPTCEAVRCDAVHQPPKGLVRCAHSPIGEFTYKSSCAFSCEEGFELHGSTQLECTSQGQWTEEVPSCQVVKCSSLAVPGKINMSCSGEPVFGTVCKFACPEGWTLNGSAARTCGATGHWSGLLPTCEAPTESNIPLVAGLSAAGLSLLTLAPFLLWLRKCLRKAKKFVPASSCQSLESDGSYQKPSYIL
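material = human umbilical vein endothelial cells (HUVEC), E-selectin induction | quantity = 3,000 cells/well | medium = EGM-2 growth medium on 0.1% gelatin-coated wells | technique = immunofluorescence imaging | read-out basis = % PE-positive cells | control set = TNF-alpha positive control, DMSO neutral control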
F508del corr: F508del CFTR correction, initial screen, CFBE line, single point; activity (quench increase), % at 7.58 µM; AID 720511, 2013; 350,000 compounds, 0.36% hits; CFBE cells, YFP halide quenching; stimulated with forskolin plus potentiator P3; % fluorescence drop versus neutral controls;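 active means mean added fluorescence quench of at least 8% versus neutral control, with both replicates also reaching 8%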;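 further: cells transiently co-express mutant CFTR-F508del with the halide-sensitive YFP; corrector assay measuring rescue of mutant channel to the surface after 24 h compound exposure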
Active calls of the source: *; ? = inconclusive; · = no result given.

SMILES	XiGFP reactiv	E-sel inducer	F508del corr
COc1ccccc1NS(=O)(=O)c1cc(C(=O)N2CCCC2)ccc1C	-1	1	1
O=c1cc(O)c2ccc(O)cc2o1	·	·	1
C[C@@H]1CN([C@H](C)CO)C(=O)Cc2cc(NC(=O)Cn3cnnn3)ccc2O[C@@H]1CN(C)Cc1ccc2c(c1)OCO2	-1	·	2
CCOc1ccccc1N1CCN(C(=O)CSc2ccc3c(c2)OCCO3)CC1	0	79*	3
CC(=O)N(C)C[C@@H]1Oc2cc(-c3cccc(C#N)c3)ccc2S(=O)(=O)N([C@@H](C)CO)C[C@@H]1C	-1	0	3
Cc1cc(C)cc(NC(=O)Nc2ccc(-n3ccc(C(F)(F)F)n3)cc2)c1	0	46*	-2
COc1cccc(S(=O)(=O)N2CC[C@@H]3[C@H](CO)N(C)c4ccc(C5=CCCCC5)cc4[C@@H]32)c1	0	0	?
CC=Cc1ccc2n(c1=O)C[C@H]1[C@H](CO)[C@@H](C(=O)Nc3nccs3)N(Cc3ccccc3F)[C@@H]21 (mixture of isomers)	0	0	0
C[C@@H]1CN([C@@H](C)CO)C(=O)c2cc(NC(=O)C3CCCCC3)ccc2O[C@@H](C)CCCCO[C@@H]1CN(C)S(=O)(=O)c1cn(C)cn1	0	0	0
Cc1ccc(S(=O)(=O)N(C)C[C@@H]2Oc3c(NC(=O)Nc4ccc5c(c4)OCO5)cccc3C(=O)N([C@@H](C)CO)C[C@H]2C)cc1	0	0	1
COC(=O)C[C@@H]1CC[C@@H]2[C@H](COc3ccc(NC(=O)C4CCOCC4)cc3C(=O)N2C)O1	0	0	3
CO[C@H]1CN(C)C(=O)c2cc(NC(=O)c3ccccc3)ccc2OC[C@@H](C)N(CC2CC2)C[C@@H]1C	0	0	-1
COc1cccc(N2CCN(C(=O)c3ccc(CS(=O)c4ccc(Cl)cc4)o3)CC2)c1 (centres undefined)	1	·	8.4*
Cc1noc(C)c1NC(=O)Nc1ccc2c(c1)C(=O)N([C@@H](C)CO)C[C@H](C)[C@@H](CN(C)C(=O)C1CCCCC1)OCCCC[C@H](C)O2	0	0	-2
Cc1ccc(-c2ccc([C@H]3[C@@H](CO)N4CCCCN(C(=O)Nc5cccc(F)c5)C[C@H]34)cc2)cc1	0	0	8.0*
C[C@H](CO)N1C[C@H](C)[C@H](CN(C)S(=O)(=O)c2ccc(Cl)cc2)Oc2ccc(NC(=O)Cc3ccccc3)cc2C1=O	0	36*	0
COc1ccc(CCn2c(NN)nc3c2c(=O)[nH]c(=O)n3C)cc1	1	-2	?
O=C(C[C@H]1CC[C@H]2NC[C@@H](O)COC[C@@H]2O1)NCCN1CCCCC1	0	0	-1
COc1cc(OC)cc(C(=O)NNC(=O)CCNC(=O)c2ccc(Br)cc2)c1	0	·	-1
C[C@@H]1CN([C@@H](C)CO)C(=O)c2cc(NC(=O)NC3CCCCC3)ccc2O[C@@H]1CN(C)S(=O)(=O)c1ccc(Cl)cc1	0	27*	-1
Cc1c(C)c2c(OCC(=O)N3CCC[C@H]3C(=O)O)cc3c(c2oc1=O)CCC(C)(C)O3	·	·	-4
CO[C@H]1CN(C)C(=O)c2cc(NC(=O)Nc3ccc(Cl)cc3)ccc2OC[C@H](C)NC[C@H]1C	0	66*	-1
CCCCNc1nc2sc3c(c2c(=O)n1-c1cccc(Cl)c1)CCN(C)C3	0	·	-2
Cc1cc2ccccc2n1CCNC(=O)Cc1ccccc1	0	3	4
COc1cc(/C=C2\SC(=Nc3ccc(O)cc3)NC2=O)cc(OC)c1OC	0	0	4
N=C1/C(=C/c2cccn2CCOc2ccccc2)C(=O)N=C2SC=C(c3ccccc3)N12	0	0	13*
CC(=O)N1Cc2cc(C(=O)NCC(F)(F)F)nc(-c3cccc(-c4cccnc4)c3)c2[C@H]1CCO	0	0	-3
C[C@@H]1CN([C@H](C)CO)C(=O)Cc2cc(NC(=O)Cc3cn(C)c4ccccc34)ccc2O[C@@H]1CN(C)Cc1ccncc1	0	·	-1
CO[C@@H]1CN(C)C(=O)c2cc(NS(=O)(=O)c3cccc(C)c3)ccc2OC[C@@H](C)NC[C@H]1C	0	0	3

High-throughput results: PubChem, Broad Institute
